SUMO1 PPI mod – modulators of human SUMO1-mediated protein-protein interactions. 0.33% of 360,000 active. P63165. AID 602429. SUMO1 binding to a labelled peptide, TR-FRET, 1 h. inhibition, % at 20 µM; in the data active means inhibition above about 37%
Target sequence (P63165 whole entry, looked up): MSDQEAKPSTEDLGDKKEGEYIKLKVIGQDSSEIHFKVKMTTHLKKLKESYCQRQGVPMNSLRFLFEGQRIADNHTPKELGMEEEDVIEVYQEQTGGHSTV
STEP block – blocks human striatal-enriched tyrosine phosphatase. P54829. inhibition, % at 20 µM. recombinant STEP, OMFP fluorogenic substrate, fluorescence. 0.25% of 360,000 active;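 active means inhibition at 20 µM, scaled per plate between control wells, above about 37%, limit read from the data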
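Also added – OMFP at 25 µM · Test system – STEP tyrosine phosphatase · Technique – FITC-channel fluorescence of OMFP product · Schedule – 20 min at room temperature, dark · Evaluation – control-normalized % inhibition with plate pattern correction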
Scp1 inh – inhibitors of human Scp-1 phosphatase; Q9GZU7; Recombinant Scp1, phosphopeptide, malachite green phosphate absorbance; inhibition, % at 20 µM; 0.88% of 340,000 active;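 active means inhibition above about 50% at 20 µM, limit read from the data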
Target sequence (Q9GZU7 76-261 limits assumed): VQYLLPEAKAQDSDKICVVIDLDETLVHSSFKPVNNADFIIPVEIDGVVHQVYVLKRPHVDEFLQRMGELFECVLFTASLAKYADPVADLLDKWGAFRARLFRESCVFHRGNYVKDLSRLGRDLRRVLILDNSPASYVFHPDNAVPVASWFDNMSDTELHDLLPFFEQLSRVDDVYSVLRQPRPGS
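Material – SCP-1 phosphatase catalytic domain, residues 76-261 · Buffer or medium – Acidic Tris acetate buffer with magnesium and detergent · Also added – Phospho 17-mer peptide substrate · Compound – single 20 µM dose, 1% DMSO · Times – 45 min room-temperature reaction, 5 min colour, 30 min stabiliser · Technique – Phosphate-binding colour reagent, absorbance read at 630 nm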
DNMT1 inh – inhibitors of human DNMT1. AID 588458. inhibition (reported as % activation of signal), % at 10 µM. 0.83% of 360,000 active. DNMT1 molecular beacon, Hinp1I cleavage, fluorescence; in the data active means inhibition above about 50%
LMPTP block – LMPTP (human) inhibition; recombinant LMPTP-A, OMFP fluorogenic substrate, fluorescence intensity; inhibition, % at 20 µM; 0.22% of 360,000 active;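 active means compounds that cut the enzyme signal by at least half of the control window in the single-dose screen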
Target sequence (P24666 whole entry, looked up): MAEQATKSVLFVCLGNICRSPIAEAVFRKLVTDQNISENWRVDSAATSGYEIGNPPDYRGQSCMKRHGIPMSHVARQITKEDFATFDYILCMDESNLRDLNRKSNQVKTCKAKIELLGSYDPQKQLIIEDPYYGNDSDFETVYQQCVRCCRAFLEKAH
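Test system – LMPTP-A enzyme · Amount – LMPTP-A at 0.625 nM final in the reaction · Buffer or medium – Bis-Tris pH 6.0, DTT, detergent · Reagent – OMFP 400 µM · Doses – single 20 µM dose · Schedule – reaction 50 min, room temperature, dark · Detection – fluorescence intensity of OMFP turnover product · Evaluation – percent inhibition versus substrate-only and uninhibited controls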
Scp-1 conf – Scp-1 (human) inhibition, single-dose confirmed; shares compounds with Scp1 inh; recombinant SCP-1 catalytic domain, phosphate release, malachite green absorbance; inhibition, % at 20 µM; 61% of 2,500 active; AID 540281
Scp-1 MG ctr – colorimetric interference in Scp-1 counter-screen; 2,500 tested, under 10 active; shares compounds with Scp1 inh; Colorimetric interference counterscreen, malachite green absorbance 630 nm; apparent inhibition (interference), % at 20 µM;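 further: compounds added after enzyme reaction finished so only phosphate colour detection is probed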
Scp1 DSF – Scp-1 (human) binding by thermal shift. shares compounds with Scp1 inh. AID 540329. thermal shift relative to vanadate control, % at 40 µM. 25% of 1,500 active. Recombinant SCP1, Sypro Orange thermal shift Tm;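 active means substances whose mean melting-temperature shift, as a percentage of the reference inhibitor's shift, reaches about 5.3%, limit read from the data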
DNMT1 inh conf – confirmation of human DNMT1 inhibitors; 8% of 2,300 active; inhibition, % at 10 µM; DNMT1 molecular beacon HinP1I cleavage, fluorescence; shares compounds with DNMT1 inh; AID 602385;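 active means average inhibition of at least 30% in the single-concentration confirmation test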
Beacon interf – counter-screen for DNMT1 inhibitors: spectral interference. shares compounds with DNMT1 inh. DNMT1 molecular beacon spectral interference counterscreen, fluorescence 485/520. activation (fluorescence interference), % at 10 µM. 1% of 2,300 active. AID 602387;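 active means activation of at least 30% at 10 µM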;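 further: DNMT1 catalytic domain with a HinP1I cleavage step and a FAM/dabcyl DNA beacon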
Hits are given with their value. Rows were chosen to be rich in hits. Some 1.7% of all compounds tested hit in one or more screens of this group.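 How the source made its calls, unless noted: active means inhibition of at least 30% at 20 µM; inactive means the rest.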

Screening COc1ccc(N2Cc3cccc(C(=O)O)c3C2=O)cc1 returned SUMO1 PPI mod inactive, STEP block inactive, Scp1 inh 82, DNMT1 inh 87, LMPTP block inactive, Scp-1 conf 71, Scp-1 MG ctr inactive, Scp1 DSF inactive, DNMT1 inh conf inactive and Beacon interf inactive.
COc1ccc(C(=O)ON=C2C=C(C)C(=O)C(C)=C2)cc1 was read as SUMO1 PPI mod inactive, STEP block inactive, Scp1 inh inactive, DNMT1 inh inactive and LMPTP block inactive.
`CC(Sc1nc2cc([N+](=O)[O-])ccc2n1-c1ccc(F)cc1)C(=O)NCc1ccc2c(c1)OCO2` (stereo unspecified) gave SUMO1 PPI mod inactive, STEP block inactive, Scp1 inh inactive, DNMT1 inh inactive and LMPTP block inactive.
Screening COc1ccc(C(=O)Nc2cc3c(oc2=O)CCCC3=O)cc1 returned SUMO1 PPI mod inactive, STEP block inactive, Scp1 inh 57, DNMT1 inh 68, LMPTP block inactive, Scp-1 conf 44, Scp-1 MG ctr inactive, Scp1 DSF inactive, DNMT1 inh conf inactive and Beacon interf inactive.
For O=C(COc1ncnc2sccc12)Nc1cccc(S(=O)(=O)N2CCOCC2)c1 the results were SUMO1 PPI mod inactive, STEP block inactive, Scp1 inh inactive, DNMT1 inh inactive and LMPTP block inactive.
O=C(C=C1SCCS1)/C=C/c1ccco1 was read as SUMO1 PPI mod inactive, STEP block inactive, Scp1 inh 76, DNMT1 inh 88, LMPTP block inactive, Scp-1 conf 52, Scp-1 MG ctr inactive, Scp1 DSF inactive, DNMT1 inh conf inactive and Beacon interf inactive.
`COc1ccc(N2CCN(S(=O)(=O)CCNC(=O)c3ccc(Br)o3)CC2)cc1` gave SUMO1 PPI mod inactive, STEP block inactive, Scp1 inh inactive, DNMT1 inh inactive and LMPTP block inactive.
Screening FC(F)(F)c1cccc(CC2CN(Cc3ccccc3)Cc3ccccc3N2c2cc(Cl)cc(Cl)c2)c1 (stereo unspecified) returned SUMO1 PPI mod inactive, STEP block inactive, DNMT1 inh inactive and LMPTP block inactive.
`NS(=O)(=O)c1ccc(NC(=O)c2ccc(-c3ccccc3)cc2)cc1` gave SUMO1 PPI mod inactive, STEP block inactive, Scp1 inh 60, DNMT1 inh 73, LMPTP block inactive, Scp-1 conf 66, Scp-1 MG ctr inactive, Scp1 DSF 14, DNMT1 inh conf inactive and Beacon interf inactive.
`CCOc1ccc(CCNC(=O)C2CC(C)=CCC2C(=O)O)cc1OCC` (stereo unspecified) gave SUMO1 PPI mod 56, STEP block inactive, Scp1 inh 87, DNMT1 inh 53, LMPTP block inactive, Scp-1 conf 58, Scp-1 MG ctr inactive, Scp1 DSF inactive, DNMT1 inh conf inactive and Beacon interf inactive.
For CCn1c(SCC(=O)OC)nc2sc3c(c2c1=O)CCC3 the results were SUMO1 PPI mod inactive, STEP block inactive, Scp1 inh 57, DNMT1 inh 70, LMPTP block inactive, Scp-1 conf 64, Scp-1 MG ctr inactive, Scp1 DSF inactive, DNMT1 inh conf inactive and Beacon interf inactive.
`CSc1ccc(CCNS(=O)(=O)c2csc(C(N)=O)c2)cc1` gave SUMO1 PPI mod inactive, STEP block inactive, Scp1 inh inactive, DNMT1 inh inactive, LMPTP block inactive, Scp-1 conf inactive and Scp-1 MG ctr inactive.
COc1ccc(NS(=O)(=O)c2ccc(O)c(C(=O)OCC(=O)N3CCCCC3)c2)cc1 was read as SUMO1 PPI mod inactive, STEP block inactive, Scp1 inh inactive, DNMT1 inh inactive and LMPTP block inactive.
`O=c1[nH]c2ccccc2c2nc3ccccn3c12` gave SUMO1 PPI mod inactive, STEP block inactive, Scp1 inh inactive, DNMT1 inh inactive and LMPTP block inactive.
CCCn1c(N)c(N(CCOC)C(=O)c2c(CC)noc2C)c(=O)[nH]c1=O was read as SUMO1 PPI mod inactive, STEP block inactive, Scp1 inh inactive, DNMT1 inh inactive and LMPTP block inactive.
`O=C(O)C(C(=O)/C=C/c1ccco1)=C1SCCS1` gave SUMO1 PPI mod inactive, STEP block inactive, Scp1 inh 55, DNMT1 inh 96, LMPTP block inactive, Scp-1 conf 63, Scp-1 MG ctr inactive, Scp1 DSF inactive, DNMT1 inh conf inactive and Beacon interf inactive.
O=C1Cc2cc(NS(=O)(=O)c3cc(F)ccc3F)cc3c2N1CCC3 was read as SUMO1 PPI mod inactive, STEP block inactive, Scp1 inh inactive, DNMT1 inh inactive and LMPTP block inactive.
Screening Cc1ccc(S(=O)(=O)N2[C@@H](c3ccccc3F)C(C(=O)O)=CC[C@H]2c2ccc(Cl)c(Cl)c2)cc1 returned SUMO1 PPI mod inactive, STEP block inactive, Scp1 inh inactive, DNMT1 inh inactive and LMPTP block inactive.
For Clc1ccc(-c2ccnc3nc(N4CCOCC4)nn23)c(Cl)c1 the results were SUMO1 PPI mod inactive, STEP block inactive, Scp1 inh inactive, DNMT1 inh inactive and LMPTP block inactive.
O=c1cc(CSc2nnc(-c3cccs3)n2Cc2ccccc2)nc2sc3ccccc3n12 was read as SUMO1 PPI mod inactive, STEP block inactive, Scp1 inh 75, DNMT1 inh 96, LMPTP block inactive, Scp-1 conf 68, Scp-1 MG ctr inactive, Scp1 DSF inactive, DNMT1 inh conf inactive and Beacon interf inactive.
Screening CCn1c(SCC(=O)O)nc2sc3c(c2c1=O)CCC3 returned SUMO1 PPI mod inactive, STEP block inactive, Scp1 inh 73, DNMT1 inh 71, LMPTP block inactive, Scp-1 conf 50, Scp-1 MG ctr inactive, Scp1 DSF inactive, DNMT1 inh conf inactive and Beacon interf inactive.
CC(C)Nc1nc(Nc2ccc(Cl)cc2F)c2sccc2n1 was read as SUMO1 PPI mod inactive, STEP block inactive, DNMT1 inh inactive and LMPTP block inactive.

Compound activity as filed in PubChem.
